Screens: PubChem BioAssay, several laboratories
PP1 inh: counter-screen for PP5 inhibitors: inhibitors of human PP1-alpha | purified PP1alpha, OMFP fluorescence | inhibition, % at 6.7 µM | P62136 | actives 0.9% (n = 320,000);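 active means inhibition above the mean inhibition of all tested compounds plus 3 SD, computed separately for each screening campaign, cut at about 15% in these data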
Target sequence (P62136 whole entry, looked up): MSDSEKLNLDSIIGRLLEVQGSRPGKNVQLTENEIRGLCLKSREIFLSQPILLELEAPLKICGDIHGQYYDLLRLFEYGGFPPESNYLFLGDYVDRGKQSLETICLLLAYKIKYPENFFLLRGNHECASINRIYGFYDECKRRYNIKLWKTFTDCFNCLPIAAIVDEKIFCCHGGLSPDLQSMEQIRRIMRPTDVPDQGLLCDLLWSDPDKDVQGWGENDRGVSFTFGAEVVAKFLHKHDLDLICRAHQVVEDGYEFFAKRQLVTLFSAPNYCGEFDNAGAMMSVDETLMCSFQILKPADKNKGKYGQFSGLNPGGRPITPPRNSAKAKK
AI-2 QS mod: Vibrio harveyi AI-2 quorum sensing modulation; Vibrio harveyi JMH597 AI-2 luminescence/OD600 ratio, 9 h; hits give low values; strain lacks LuxN and CqsS sensors; 0 = neutral-control median; activity change, % at 7.5 µM; AID 2094; actives 0.4% (n = 300,000); in the data active means activity change below about -75%, passing the limit was not always enough; inconclusive means no clear call, values can overlap the other calls;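 further: luminescence divided by OD600 gain over 9 h not by final OD600 alone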
T cruzi repl: T. cruzi replication inhibition; inhibition, % (no concentration beside the values); T. cruzi beta-gal in NIH3T3, luminescence, 90 h; actives 1.4% (n = 300,000);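 active means mean inhibition across valid replicates above about 55%, limit read from the data; inconclusive means mean below that limit but half or more replicates reach it; inactive means mean below it, under half of replicates reach it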;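 further: signal also drops with host cell toxicity which is not excluded here; 0% = plate median of DMSO wells and 100% = zero luminescence signal; higher percent means less beta-gal luminescence so fewer parasites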
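System: Mouse NIH/3T3 fibroblasts infected with β-gal-expressing T. cruzi Tulahuen C4 | Quantity: NIH/3T3 cells, 5,000 per well | Reagent: 5000 reporter trypomastigotes per well | Dosing: Compound pinned at 50 nL/well, DMSO | Schedule: 3 h host attachment, then at least 90 h co-culture | Detection: GalScreen luminescence, 60 min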
UBC13 inh: blocks human UBC13 polyubiquitin chain formation; P61088; TR-FRET; inhibition, % at 20 µM; actives 0.47% (n = 330,000); in the data active means inhibition above about 45%, passing the limit was not always enough; inconclusive means no clear call, values can overlap the other calls
Target sequence (P61088 whole entry, looked up): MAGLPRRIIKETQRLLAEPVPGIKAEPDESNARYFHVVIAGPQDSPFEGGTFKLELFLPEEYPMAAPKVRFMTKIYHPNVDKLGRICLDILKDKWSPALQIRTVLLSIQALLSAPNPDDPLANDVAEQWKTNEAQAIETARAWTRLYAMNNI
pCIP destab: compounds decreasing mouse p/CIP protein stability | Q05BA5 | F442A p/CIP-EGFP cells, EGFP fluorescence, 16 h | decrease of EGFP signal, % at 10 µM | actives 0.01% (n = 290,000);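 active means EGFP signal decrease of at least 30% at 10 µM or well 3 SD below plate mean, unless failing retest; inactive means the rest, including hits failing retest or dose response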
Numbers without * were called inactive; i = inactive; u = inconclusive; x = no result shown. A selection: hits, their analogues and other compounds. The true share with any hit is near 2.8%.

SMILES	PP1 inh	AI-2 QS mod	T cruzi repl	UBC13 inh	pCIP destab
Cc1ccccc1C(=O)NN1CC(C(=O)OCc2ccc(Cl)c(Cl)c2)CC1=O (stereo unspecified)	0	17	-4	6	-1
NCCc1c(-c2ccccc2)n(-c2ccccc2)c2ccccc12	x	5	64*	41	-4
Cc1ccc(CCN=c2c([N+](=O)[O-])nn(-c3ccccc3)n2O)cc1	0	23	70*	-14	7
Oc1ccc(N=Nc2ccc(Br)cc2)c(O)c1	0	2	60*	-102	2
Fc1ccc(Nc2nc(N/N=C/c3ccco3)nc(N3CCCCC3)n2)cc1	4	19	60*	-1	4
CC(C)Cc1cc(C(=O)N(C)C2CCCN(Cc3ccccc3F)C2)n(C)n1 (stereo unspecified)	2	10	9	-6	-16
Cc1cc(NC(=S)N(Cc2ccc(Br)cc2)Cc2ccc(C(=O)O)cc2)ccc1Cl	16*	18	14	-26	-7
COc1ccc(NC(=O)CSc2nnc(Cc3ccccc3)c(=O)n2N)cc1OC	-1	29	-8	-9	x
O=C(N/N=C/c1ccc(COc2ccc(Br)cc2)o1)c1ccc2c(c1)OCO2	x	21	20	-10	5
C=CCn1c(SCC(=O)Nc2nccs2)nnc1-c1cc2cccc(OC)c2o1	17*	8	-9	-10	-4
O=C(NC(=S)Nc1ccc(Oc2ccccc2)cc1)c1ccc(Cl)cc1	4	46	62*	-5	-9
O=C(NCCc1ccccc1)C1CCCN(c2ncnc3c2nc2n3CCCCC2)C1 (stereo unspecified)	0	4	9	6	-3
COc1ccc(C)cc1NC(=O)CN1CCN(S(=O)(=O)c2ccc(C(C)C)cc2)CC1	4	16	62*	10	-16
COc1ccc(Cc2noc(CN3CCCN(Cc4ccc(F)cc4)CC3)n2)cc1OC	0	33	78*	-8	-4
O=C(c1ccccc1)N1CCN2C(=O)c3ccccc3C12c1ccc(Cl)cc1 (stereo unspecified)	0	8	-6	-4	9
CN1CCN(Cc2cc(COCc3ccccc3)c3cccnc3c2O)CC1	22*	-65	77*	26	-8
CCOC(=O)c1c(NC(=O)COC(=O)c2ccc(C)s2)sc2c1CC(C)(C)NC2(C)C	-12	36	9	34	x
CCCN(CCC)S(=O)(=O)c1ccc(NC(=O)c2cc(C(=O)OC)cc([N+](=O)[O-])c2)cc1	-3	17	74*	-13	3
O=C(Oc1cccc([N+](=O)[O-])c1)c1ccc2c(=O)n3c(nc2c1)CCC3	-4	x	x	18	x
Cn1nc(-c2ccc(N3CCCCC3)c(NC(=O)c3ccco3)c2)c2ccccc2c1=O	-2	9	66*	25	5
FC(F)(F)c1ccc(-n2cnc3ccccc32)nc1	1	5	5	-2	-14
Cc1ccc(S(=O)(=O)N(CC(=O)Nc2cccc([N+](=O)[O-])c2)C2CCCCC2)cc1	5	35	-4	1	-14
O=C(Cn1cnc2sc(-c3ccccc3)cc2c1=O)NCc1ccccc1	15*	-5	-15	1	8
COCCNc1nc(-c2cc(C)n(CCc3ccc(OC)cc3)c2C)cs1	13	142	60*	-14	4
CCN(CC)CCNc1cc(C)nc2c1C(=O)C(=O)C=C2N1CCCCC1	1	7	60*	-26	8
SMILES	PP1 inh	AI-2 QS mod	T cruzi repl	UBC13 inh	pCIP destab
O=[N+]([O-])c1cccc(-c2ccc(/C=N/NC(=S)Nc3ccccc3)o2)c1	9	28	56*	-25	-7
Cc1ccc(C(=O)Nc2ccc(C(=O)N/N=C/c3ccncc3)cc2)cc1	16*	17	12	-6	-4
O=C(Nc1cccc(NC(=O)c2ccco2)n1)c1ccco1	-3	x	-9	-6	14
COc1cccc2sc(N(CCCN(C)C)C(=O)c3ccc(S(=O)(=O)N4CCCc5ccccc54)cc3)nc12	6	-7	17	28	-4
O=c1[nH]c2ccccc2c(O)c1-c1ccccc1	-3	15	-15	6	-11
CSc1ccc(CN2CCCC(CNC(=O)c3ccc(F)cc3)C2)cc1 (stereo unspecified)	-3	8	63*	19	-6
Clc1ccc(-c2csc(Nc3cccnc3)n2)cc1	-3	2	58*	9	-3
O=c1[nH]c(C2CCN(S(=O)(=O)c3ccc(S(=O)(=O)NC4CC4)cc3)CC2)nc2c1nnn2Cc1cccc(F)c1	6	21	2	-1	-18
Fc1ccc(Nc2ccc3ccccc3n2)c(F)c1	-1	4	-5	3	8
CC1CCCCC1NC(=O)COCc1cc(-c2cccs2)on1 (stereo unspecified)	-1	11	-3	1	-5
O=[N+]([O-])c1cc(-c2nc3nc4ccccc4nc3n2CCc2ccccc2)cc([N+](=O)[O-])c1	0	-8	56*	-7	-21
CNC(=S)N1CCN(c2ccc(Cl)c(Cl)c2)CC1	-1	-29	33	1	-8
COc1cc(C(=O)NNc2nc3cc4c(cc3s2)OCO4)cc(OC)c1OC	-1	25	-4	3	5
O=C(CN1CCCCC1)Nc1ccc(S(=O)(=O)N2CCCCCC2)cc1	-2	-6	10	-8	2
CCn1nc(C(=O)Nc2nc(-c3ccccn3)cs2)c2ccccc2c1=O	1	x	x	-1	x
COc1ccc(OC)c(N(CC(=O)NCCSC2CCCCC2)S(=O)(=O)c2ccccc2)c1	3	24	6	2	-5
CCc1ccc2nc(N(CCCN(C)C)C(=O)c3ccc(S(=O)(=O)N4CCCc5ccccc54)cc3)sc2c1	14	6	61*	33	7
CCN(CC)C(=O)C1CCN(S(=O)(=O)c2ccc3c(c2)CCCN3C(=O)C2CCC2)CC1	-2	8	6	0	19
Cc1ccc(S(=O)(=O)N(CC(=O)Nc2ccc(Cl)c([N+](=O)[O-])c2)C2CCCCC2)cc1	-5	24	59*	-1	-8
O=C(NNC(=S)NC(=O)c1cccc([N+](=O)[O-])c1)c1ccc(Br)cc1	1	-212*	29	-19	-4
CCn1ccnc1CN(C)Cc1cn(-c2ccc(C)cc2)nc1-c1cccc(C)c1	6	41	66*	8	-16
Cn1cnnc1SCC(=O)Nc1ccccc1	1	19	7	1	2
O=C(C#Cc1cccc([N+](=O)[O-])c1)c1ccccc1	-2	-55	51	0	-7
O=S(=O)(c1ccc(NC(=S)NCc2ccco2)cc1)N1CCCCC1	2	-88*	x	17	-3
